Results reported in ChEMBL document CHEMBL1134767, “Structural basis of binding of high-affinity ligands to protein kinase C: prediction of the binding modes through a new molecular dynamics method and evaluation by site-directed mutagenesis” (J Med Chem, 2001).

Columns and labels:
[1] = molecular target: Protein kinase C delta type (Mus musculus, UniProt P28867, F243G); experiment: Displacement of [3H]PDBu from protein kinase C delta C1b domain mutant (F13G)
Outline: (§1)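 PKCδ C1b domain, wild type or sequence-confirmed point mutant, expressed as a GST-fusion protein in E. coli and used purified or as total lysate. Incubated 5 min at 18 °C with [3H]PDBu, […] phosphatidylserine, 1 mM EGTA and varied unlabeled ligand. Protein was precipitated with 35% poly(ethylene glycol) and centrifuged, and supernatant and pellet radioactivity counted. Ki was calculated from final ligand concentrations.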

[2] = molecular target: Protein kinase C delta type (Mus musculus, UniProt P28867, L250G); experiment: Displacement of [3H]PDBu from protein kinase C delta C1b domain mutant (L20G); outline: as §1
Protein kinase C delta type (Mus musculus, UniProt P28867, L250G), sequence (P28867 whole entry L250G, the tested form may be a part): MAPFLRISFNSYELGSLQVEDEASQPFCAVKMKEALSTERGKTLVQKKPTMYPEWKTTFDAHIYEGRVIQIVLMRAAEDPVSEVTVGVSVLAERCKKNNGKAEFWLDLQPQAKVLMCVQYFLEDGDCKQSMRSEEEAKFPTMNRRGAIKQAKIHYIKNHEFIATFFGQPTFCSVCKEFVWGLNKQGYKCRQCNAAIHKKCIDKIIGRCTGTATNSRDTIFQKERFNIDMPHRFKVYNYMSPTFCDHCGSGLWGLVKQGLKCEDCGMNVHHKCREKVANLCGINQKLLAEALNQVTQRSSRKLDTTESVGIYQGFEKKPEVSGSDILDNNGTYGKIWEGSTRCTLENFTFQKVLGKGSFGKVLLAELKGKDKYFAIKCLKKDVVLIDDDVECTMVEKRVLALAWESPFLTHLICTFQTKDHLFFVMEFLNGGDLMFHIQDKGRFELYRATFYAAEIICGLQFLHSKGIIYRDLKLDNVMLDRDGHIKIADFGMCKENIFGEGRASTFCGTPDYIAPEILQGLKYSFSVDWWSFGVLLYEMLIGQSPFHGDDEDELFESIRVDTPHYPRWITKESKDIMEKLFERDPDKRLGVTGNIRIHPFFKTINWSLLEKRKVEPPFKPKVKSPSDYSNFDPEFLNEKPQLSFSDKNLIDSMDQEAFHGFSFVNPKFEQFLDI

[3] = molecular target: Protein kinase C delta type (Mus musculus, UniProt P28867, P241G); experiment: Displacement of [3H]-PDBu from protein kinase C delta C1b domain mutant (P11G); outline: as §1
Protein kinase C delta type (Mus musculus, UniProt P28867, P241G), sequence (P28867 whole entry P241G, the tested form may be a part): as the sequence (P28867 whole entry L250G, the tested form may be a part) above, with P241G, G250L counted along it

[4] = molecular target: Protein kinase C delta type (Mus musculus, UniProt P28867, Q257V); experiment: Displacement of [3H]PDBu from protein kinase C delta C1b domain mutant (Q27V); outline: as §1
Protein kinase C delta type (Mus musculus, UniProt P28867, Q257V), sequence (P28867 whole entry Q257V, the tested form may be a part): as the sequence (P28867 whole entry L250G, the tested form may be a part) above, with G250L, Q257V counted along it

[5] = molecular target: Protein kinase C delta type (Mus musculus, UniProt P28867, T242G); experiment: Displacement of [3H]PDBu from protein kinase C delta C1b domain mutant (T12G); outline: as §1
Protein kinase C delta type (Mus musculus, UniProt P28867, T242G), sequence (P28867 whole entry T242G, the tested form may be a part): as the sequence (P28867 whole entry L250G, the tested form may be a part) above, with T242G, G250L counted along it

[6] = molecular target: Protein kinase C delta type (Mus musculus, UniProt P28867, T8G); experiment: Displacement of [3H]PDBu from protein kinase C delta C1b domain mutant (T8G); outline: as §1
Protein kinase C delta type (Mus musculus, UniProt P28867, T8G), sequence (P28867 whole entry, looked up, stated change not applied, the tested form may be a part): as the sequence (P28867 whole entry L250G, the tested form may be a part) above, with G250L counted along it

[7] = molecular target: Protein kinase C delta type (Mus musculus, UniProt P28867); experiment: Displacement of [3H]PDBu from protein kinase C delta C1b domain (Wild type); outline: as §1
Protein kinase C delta type (Mus musculus, UniProt P28867), sequence (P28867 whole entry, the tested form may be a part): as the sequence (P28867 whole entry L250G, the tested form may be a part) above, with G250L counted along it

[8] = molecular target: Protein kinase C delta type (Mus musculus, UniProt P28867, W252G); experiment: Displacement of [3H]PDBu from protein kinase C delta C1b domain mutant (W22G)
Protein kinase C delta type (Mus musculus, UniProt P28867, W252G), sequence (P28867 whole entry W252G, the tested form may be a part): as the sequence (P28867 whole entry L250G, the tested form may be a part) above, with G250L, W252G counted along it

Protein kinase C delta type (Mus musculus, UniProt P28867, F243G), sequence (P28867 whole entry F243G, the tested form may be a part): as the sequence (P28867 whole entry L250G, the tested form may be a part) above, with F243G, G250L counted along it

Compound | Ki [1] | Ki [2] | Ki [3] | Ki [4] | Ki [5] | Ki [6] | Ki [7] | Ki [8]
CC(C)[C@H]1C(=O)N[C@H](CO)Cc2c[nH]c3cccc(c23)N1C [INDOLACTUM] | 10.9 nM | 66.2 nM | 7080 nM | 1100 nM | 25.3 nM | 658 nM |  | 
C=C(C)[C@@]12OC3(c4ccccc4)O[C@@H]1[C@@H]1C4O[C@]4(CO)[C@@H](O)[C@]4(O)C(=O)C(C)=C[C@H]4[C@@]1(O3)[C@H](C)[C@H]2OC(=O)/C=C/c1ccccc1 (stereo partly drawn) [THYMELEATOXIN] | 7.8 nM | 11.3 nM | 417 nM | 47.1 nM | 19.1 nM | 86.6 nM | 2.71 nM | 
CCCC(=O)O[C@@H]1[C@@H](C)[C@@]2(O)[C@@H](C=C(CO)C[C@]3(O)C(=O)C(C)=C[C@@H]23)[C@@H]2C(C)(C)[C@]12OC(=O)CCC | 0.82 nM | 6.59 nM | 210 nM | 14.2 nM | 1.24 nM | 18.4 nM | 0.351 nM | 25 nM
CC1=CC23C(=O)[C@@H](C=C(CO)[C@@H](O)[C@]2(O)[C@H]1OC(=O)c1ccccc1)[C@H]1[C@@H](C[C@H]3C)C1(C)C | 0.15 nM | 1.08 nM | 10.8 nM | 1.41 nM | 0.72 nM | 3.14 nM | 0.13 nM | 
